Data as given in ChEMBL document CHEMBL1138152, “Design and synthesis of novel hydrazide-linked bifunctional peptides as delta/mu opioid receptor agonists and CCK-1/CCK-2 receptor antagonists” (J Med Chem, 2006).

Columns and labels:
[1] = biological target: T1, Delta-type opioid receptor (Homo sapiens, UniProt P41143); assay: Displacement of [3H]DPDPE from human delta opioid receptor expressed in HN9.10 cells; type: cell-based
Summary of the method: (§1)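 Membranes (50 µg) from HN9.10 neuroblastoma cells stably expressing rat MOR or human DOR. Buffer was 50 mM Tris pH 7.4 with bacitracin, bestatin, captopril, PMSF and 1 mg/mL BSA. Radioligand was [3H]DAMGO (MOR) or [3H]DPDPE (DOR), each 1.0 nM, with 10 test concentrations. Incubated 3 h at 25 °C, in duplicate. Nonspecific binding with 10 µM naloxone. Filtration, then scintillation counting.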

Mu-type opioid receptor [2] = biological target: T2, Mu-type opioid receptor (Rattus norvegicus, UniProt P33535); assay: Displacement of [3H]DAMGO from rat mu opioid receptor expressed in HN9.10 cells; type: cell-based; summary of the method: as §1
T2 sequence (P33535 whole entry): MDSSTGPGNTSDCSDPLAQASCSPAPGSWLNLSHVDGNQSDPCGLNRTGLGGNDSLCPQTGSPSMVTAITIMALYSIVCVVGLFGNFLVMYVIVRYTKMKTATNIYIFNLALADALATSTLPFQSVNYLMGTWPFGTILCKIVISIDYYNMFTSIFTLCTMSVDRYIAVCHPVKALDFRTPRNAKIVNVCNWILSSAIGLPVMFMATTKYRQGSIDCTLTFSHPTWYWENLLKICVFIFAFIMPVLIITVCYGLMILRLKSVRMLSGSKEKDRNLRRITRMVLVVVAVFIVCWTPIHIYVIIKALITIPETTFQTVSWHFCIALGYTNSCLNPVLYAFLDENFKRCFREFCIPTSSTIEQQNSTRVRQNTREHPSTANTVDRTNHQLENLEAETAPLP

[3] = biological target: T3, Cholecystokinin receptor type A (Homo sapiens, UniProt P32238); assay: Displacement of [125I]CCK8 from human CCK1 receptor expressed in HEK293 cells; type: cell-based
T3 sequence (P32238 whole entry): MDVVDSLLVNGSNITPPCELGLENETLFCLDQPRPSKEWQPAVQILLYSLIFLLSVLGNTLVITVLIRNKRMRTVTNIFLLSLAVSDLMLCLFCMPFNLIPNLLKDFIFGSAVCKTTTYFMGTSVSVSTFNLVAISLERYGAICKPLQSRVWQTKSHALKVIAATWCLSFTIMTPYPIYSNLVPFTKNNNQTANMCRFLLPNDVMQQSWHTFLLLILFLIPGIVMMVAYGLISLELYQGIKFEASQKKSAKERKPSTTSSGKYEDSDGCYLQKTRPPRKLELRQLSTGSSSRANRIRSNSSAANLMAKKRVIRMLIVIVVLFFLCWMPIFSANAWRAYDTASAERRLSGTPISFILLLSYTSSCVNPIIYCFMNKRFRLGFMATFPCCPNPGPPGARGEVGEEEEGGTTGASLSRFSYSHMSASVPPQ

[4] = biological target: T4, Gastrin/cholecystokinin type B receptor (Homo sapiens, UniProt P32239); assay: Displacement of [125I]CCK8 from human CCK2 receptor expressed in HEK293 cells; type: cell-based
T4 sequence (P32239 whole entry): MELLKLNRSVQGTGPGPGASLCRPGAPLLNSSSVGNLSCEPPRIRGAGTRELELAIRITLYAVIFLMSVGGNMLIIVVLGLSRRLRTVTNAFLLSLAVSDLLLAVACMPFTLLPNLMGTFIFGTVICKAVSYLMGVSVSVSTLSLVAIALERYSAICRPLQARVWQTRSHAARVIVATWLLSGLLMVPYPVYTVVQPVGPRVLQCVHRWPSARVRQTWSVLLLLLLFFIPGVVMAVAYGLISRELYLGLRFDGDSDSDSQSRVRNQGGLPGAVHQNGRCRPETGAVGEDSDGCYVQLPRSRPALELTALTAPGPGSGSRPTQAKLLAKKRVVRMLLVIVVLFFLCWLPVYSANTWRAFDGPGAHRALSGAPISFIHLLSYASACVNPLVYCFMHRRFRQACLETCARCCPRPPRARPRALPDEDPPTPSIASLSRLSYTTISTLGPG

[5] = biological target: T1, Delta-type opioid receptor; assay: Inhibition of [35S]GTP-gamma-S binding to human delta opioid receptor expressed in CHO cells; type: functional, cell-based
Summary of the method: (§2)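 CHO-expressed receptor membranes (10 µg) in 50 mM HEPES pH 7.4 with EDTA, 5 mM MgCl2, 30 µM GDP, DTT, 100 mM NaCl, PMSF, BSA and 0.1 nM [35S]GTPγS. Test drug at various concentrations, duplicate or triplicate, 90 min at 30 °C. Nonspecific binding with 10 µM GTPγS.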

Mu-type opioid receptor [6] = biological target: T2, Mu-type opioid receptor; assay: (§3) Inhibition of [35S]GTP-gamma-S binding to rat mu opioid receptor expressed in CHO cells; type: functional, cell-based; summary of the method: as §2
[7] = biological target: Delta-type opioid receptor (Mus musculus, UniProt P32300); assay: Agonist activity at delta opioid receptor by inhibition of muscle contraction in electrically stimulated isolated mouse vas deferens; type: functional, tissue-based
Sequence of Delta-type opioid receptor (Mus musculus, UniProt P32300) (P32300 whole entry): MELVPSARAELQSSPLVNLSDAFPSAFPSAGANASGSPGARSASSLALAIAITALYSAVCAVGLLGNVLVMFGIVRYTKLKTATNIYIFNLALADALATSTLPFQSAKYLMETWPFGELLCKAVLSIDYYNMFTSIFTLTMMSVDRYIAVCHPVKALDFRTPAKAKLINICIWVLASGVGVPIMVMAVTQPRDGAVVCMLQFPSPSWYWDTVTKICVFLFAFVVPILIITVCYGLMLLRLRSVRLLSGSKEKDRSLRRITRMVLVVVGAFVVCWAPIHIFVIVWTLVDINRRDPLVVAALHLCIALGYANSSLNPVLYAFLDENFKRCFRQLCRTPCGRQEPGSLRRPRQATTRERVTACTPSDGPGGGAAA
Summary of the method: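 Male ICR mouse vasa deferentia in 20-mL baths, 0.5 g tension, oxygenated Mg-free Krebs at 37 °C; field stimulation 0.1 Hz, 2.0 ms single pulses, supramaximal voltage. Tissue integrity checked with DPDPE (10 nM). Compound added cumulatively until maximal inhibition. Inhibition taken as mean contraction height for 1 min before dosing versus height 3 min after. IC50 from Hill-equation fit by nonlinear least squares.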

Mu-type opioid receptor [8] = biological target: Mu-type opioid receptor (Cavia porcellus, UniProt P97266); assay: Agonist activity at mu opioid receptor by inhibition of muscle contraction in electrically stimulated isolated guinea pig ileum; type: functional, tissue-based
Sequence of Mu-type opioid receptor (Cavia porcellus, UniProt P97266) (P97266 whole entry): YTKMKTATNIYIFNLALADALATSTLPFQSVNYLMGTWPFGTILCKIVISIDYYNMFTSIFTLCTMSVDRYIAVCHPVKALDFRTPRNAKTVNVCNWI
Summary of the method: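 Longitudinal muscle–myenteric plexus strips from male Hartley guinea pig ileum, 1 g tension, oxygenated Krebs at 37 °C, 15 min equilibration. Stimulated at 0.1 Hz, 0.4 ms, supramaximal voltage. Integrity checked with PL-017 (10 nM). Compound added until maximal inhibition. Inhibition taken as contraction height 1 min before versus 3 min after dosing. IC50 from Hill-equation fit.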

[9] = biological target: Mu-type opioid receptor (Rattus norvegicus) (UniProt P33535); assay: as §3; type: functional, cell-based; summary of the method: as §2
Sequence of Mu-type opioid receptor (Rattus norvegicus) (P33535 whole entry): as the sequence (P33535 whole entry) above

[10] = biological target: Cholecystokinin receptor (Homo sapiens) (UniProt P32239+P32238); assay: Agonist activity at CCK receptor of guinea pig ileum at 1 uM; type: functional, tissue-based; conditions: Cavia porcellus, target entry is the homologue from another species
Summary of the method: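 Guinea pig ileum LMMP strips (male Hartley), 20-mL baths, 1 g tension, oxygenated Krebs bicarbonate buffer, 37 °C. Tissue first challenged with 67 mM KCl to set maximal contraction. Test compound added to the bath; agonist activity taken as contraction height as a percentage of the maximal KCl contraction (A50).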

T1 sequence (P41143 whole entry): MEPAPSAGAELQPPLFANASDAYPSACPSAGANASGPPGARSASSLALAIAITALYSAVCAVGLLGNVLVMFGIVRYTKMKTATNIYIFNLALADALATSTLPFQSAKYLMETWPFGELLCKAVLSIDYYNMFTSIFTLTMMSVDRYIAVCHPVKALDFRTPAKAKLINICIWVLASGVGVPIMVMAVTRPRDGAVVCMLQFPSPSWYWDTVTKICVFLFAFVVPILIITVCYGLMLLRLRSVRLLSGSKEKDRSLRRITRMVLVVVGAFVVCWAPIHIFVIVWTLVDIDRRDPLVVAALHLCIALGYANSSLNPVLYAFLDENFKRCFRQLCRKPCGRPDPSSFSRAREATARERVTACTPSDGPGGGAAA

| SMILES | IC50 [1] [µM] | Ki [1] [µM] | IC50 (Mu-type opioid receptor [2]) [µM] | Ki (Mu-type opioid receptor [2]) [µM] | IC50 [3] [µM] | Ki [3] [µM] | IC50 [4] [µM] | Ki [4] [µM] | EC50 [5] [µM] | EC50 (Mu-type opioid receptor [6]; read-out: EC50) [µM] | IC50 [7] [µM] | IC50 (Mu-type opioid receptor [8]) [µM] | also measured |
| --- | --- | --- | --- | --- | --- | --- | --- | --- | --- | --- | --- | --- | --- |
| CCCC[C@H](NC(=O)[C@H](N)Cc1c[nH]c2ccccc12)C(=O)N[C@@H](CC(=O)O)C(=O)N[C@@H](Cc1ccccc1)C(=O)NNC(=O)[C@H](Cc1ccccc1)NC(=O)CNC(=O)[C@@H](C)NC(=O)[C@@H](N)Cc1ccc(O)cc1 | 0.00324 | 0.0014 | 0.0012 | 0.00051 | 10.2 | 10 | 9.33 | 9.3 | 0.0094 | 0.0096 | 0.026 | 0.081 | EC50 (Mu-type opioid receptor [6]; read-out: Log EC50 (converted)): 0.00977 µM |
| CCCC[C@H](NC(=O)[C@H](Cc1c[nH]c2ccccc12)NC(=O)OC(C)(C)C)C(=O)N[C@@H](CC(=O)O)C(=O)N[C@@H](Cc1ccccc1)C(=O)NNC(=O)[C@H](Cc1ccccc1)NC(=O)CNC(=O)[C@@H](C)NC(=O)[C@@H](N)Cc1ccc(O)cc1 | 0.138 | 0.059 | 0.055 | 0.024 | 4.07 | 4.1 | 3.98 | 3.8 | 0.027 | 0.0095 | 0.23 | 0.055 | – |
| CCCC[C@H](NC(=O)[C@H](CC(=O)O)NC(=O)[C@H](Cc1ccccc1)NN[C@@H](Cc1ccccc1)C(=O)NCC(=O)N[C@H](C)C(=O)N[C@@H](Cc1ccc(O)cc1)C(=O)O)C(=O)N[C@H](Cc1cn(C(=O)OC2C3CC4CC(C3)CC2C4)c2ccccc12)C(=O)O (stereo not given in full) | – | – | – | – | – | – | – | – | – | – | – | – | Emax [5]: 61%; Emax [9]: 60%; Activity [10]: 0% |
| CC(=O)N[C@@H](Cc1c[nH]c2ccccc12)C(=O)N[C@@H](CCCCNC(=O)Nc1ccccc1Cl)C(=O)N[C@@H](CC(=O)O)C(=O)N(C)[C@@H](Cc1ccccc1)C(=O)NNC(=O)[C@H](Cc1ccccc1)NC(=O)CNC(=O)[C@@H](C)NC(=O)[C@@H](N)Cc1ccc(O)cc1 | – | 0.00048 | – | 0.00092 | – | – | – | – | – | – | 0.026 | 0.2 | Log IC50 [1]: -8.95; Log IC50 (Mu-type opioid receptor [2]): -8.67; Ki ([3]; hek293): 1 µM; Log IC50 ([3]; hek293): -5.99; Ki ([4]; hek293): 1.7 µM; Log IC50 ([4]; hek293): -5.76; EC50 ([5]; cho): 0.0013 µM; EC50 (Mu-type opioid receptor [6]; cho, read-out: EC50): 0.015 µM |
| CCCC[C@H](NC(=O)[C@@H](Cc1c[nH]c2ccccc12)NC(=O)OC(C)(C)C)C(=O)N[C@@H](CC(=O)O)C(=O)N[C@@H](Cc1ccccc1)C(=O)NNC(=O)[C@H](Cc1ccccc1)NC(=O)CNC(=O)[C@@H](C)NC(=O)[C@@H](N)Cc1ccc(O)cc1 | 0.0933 | 0.045 | 0.0646 | 0.031 | 35.5 | > 10 | 10 | > 10 | 0.074 | 0.21 | 0.024 | 0.46 | – |
| CCCC[C@@H](C(=O)N[C@@H](CC(=O)O)C(=O)N[C@@H](Cc1ccccc1)C(=O)NNC(=O)[C@H](Cc1ccccc1)NC(=O)CNC(=O)[C@@H](C)NC(=O)[C@@H](N)Cc1ccc(O)cc1)N(C)C(=O)[C@@H](Cc1c[nH]c2ccccc12)NC(=O)OC(C)(C)C | 0.002 | 0.00082 | 0.0479 | 0.02 | 1.91 | 1.9 | 1.55 | 1.5 | 0.026 | 0.00064 | 0.042 | – | – |
| CCCC[C@H](NC(=O)[C@@H](Cc1c[nH]c2ccccc12)NC(=O)OC12CC3CC(CC(C3)C1)C2)C(=O)N[C@@H](CC(=O)O)C(=O)N[C@@H](Cc1ccccc1)C(=O)NNC(=O)[C@H](Cc1ccccc1)NC(=O)CNC(=O)[C@@H](C)NC(=O)[C@@H](N)Cc1ccc(O)cc1 | 0.000417 | 0.00023 | 0.195 | 0.088 | 0.851 | 0.84 | 0.562 | 0.56 | 0.027 | 0.01 | 0.038 | 0.64 | – |
